Screens: PubChem, several laboratories
Rev-RRE block: HIV-1 Rev-RRE binding inhibitors, primary screen, biochemical, FRET, protein-RNA interaction | P05866 | Rev peptide-RRE RNA binding | inhibition, % at 8 µM | 97,000 compounds, 0.79% hits | AID 704, 2007;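 active = inhibition above the screen-wide mean plus 3 SD, cut at about 35% in these data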;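 note: 0% = median DMSO wells and 100% = median Neomycin B control wells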
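Assay system: Labelled RRE RNA duplex and labelled Rev peptide | Times: 5 min preincubation and 15 min binding, 25 °C | Detection: FRET, ex 480 nm, em 540 and 671 nm | Evaluation: % inhibition of FRET ratio versus controls | Benchmarks: DMSO wells as 0% and neomycin B wells as 100% inhibition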
hDAT+cocaine: changed hDAT dopamine uptake under cocaine IC80, either direction, primary screen, cocaine antagonist project, cell-based, LLC-PK1 hDAT, [14C]-dopamine uptake, MLSMR; Sodium-dependent dopamine transporter (Homo sapiens), Q01959; LLC-PK1 hDAT cells, [14C]-dopamine uptake with cocaine IC80; actives deviate in either direction; B-score at 10 µM; 110,000 compounds, 1.3% hits;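 active = Z score or B-score, a plate-position-corrected score, falls beyond the plate's 99.7% confidence bounds, in either direction; inactive = both scores lie inside the 99.7% bounds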;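 note: scored against the spread of the other compound wells on the same plate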
EphB4 ephrin blk: EphB4-ephrin-B2 interaction antagonists, primary screen, biochemical, TNYL-RAW peptide probe, fluorescence polarization; Ephrin type-B receptor 4 (Homo sapiens), P54760; EphB4 LBD / TNYL-RAW-Alexa532 peptide; inhibition, % at 7 µM; 97,000 compounds, 0.15% hits; AID 720, 2007;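 active = inhibition above the screen-wide mean inhibition plus 3 SD, cut at about 15% in these data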;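 note: 0% = DMSO wells and 100% = excess unlabeled TNYL-RAW peptide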
FAK blocker: FAK kinase inhibitors, primary screen, biochemical; AID 727, 2007; Focal adhesion kinase 1 (Homo sapiens), Q05397; inhibition, %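 (tested at 7 µM)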; 97,000 compounds, 0.84% hits; biochemical FAK kinase activity assay; in the data active = inhibition above about 19%;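 note: 0% = DMSO and 100% = reference compound high control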
PLK1 PBD inh: Plk1 polo box domain binding inhibitors, primary screen, biochemical, fluorescence polarization; 97,000 compounds, 0.13% hits; Plk1 PBD phosphopeptide binding; inhibition, %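 (tested at about 20 µM)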; Serine/threonine-protein kinase PLK1 (Homo sapiens), P53350; AID 693, 2007; in the data active = inhibition above about 34%, passing the limit was not always enough
Target sequence (P53350 whole entry, looked up, the tested form may be a part): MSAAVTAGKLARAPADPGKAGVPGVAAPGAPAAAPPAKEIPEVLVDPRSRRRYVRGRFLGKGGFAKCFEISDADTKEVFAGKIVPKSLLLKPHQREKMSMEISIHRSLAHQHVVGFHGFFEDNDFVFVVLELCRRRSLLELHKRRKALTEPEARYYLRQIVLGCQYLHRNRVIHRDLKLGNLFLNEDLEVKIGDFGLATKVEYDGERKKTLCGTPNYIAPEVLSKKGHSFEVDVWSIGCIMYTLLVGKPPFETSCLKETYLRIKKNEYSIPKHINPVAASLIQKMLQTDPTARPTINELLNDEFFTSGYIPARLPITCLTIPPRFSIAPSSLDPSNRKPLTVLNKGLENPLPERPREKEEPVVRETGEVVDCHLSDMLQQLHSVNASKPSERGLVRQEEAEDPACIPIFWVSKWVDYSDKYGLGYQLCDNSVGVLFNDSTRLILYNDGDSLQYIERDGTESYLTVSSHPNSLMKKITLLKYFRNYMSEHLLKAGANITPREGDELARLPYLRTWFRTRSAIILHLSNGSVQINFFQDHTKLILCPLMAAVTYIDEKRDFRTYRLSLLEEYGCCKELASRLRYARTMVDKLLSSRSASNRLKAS
PLK1 kinase inh: human PLK1 kinase inhibitors, primary screen, biochemical, TR-FRET; Serine/threonine-protein kinase PLK1 (Homo sapiens), P53350; recombinant PLK1 kinase, TR-FRET peptide phosphorylation; inhibition, % at 10 µM; 97,000 compounds, 0.53% hits; AID 619, 2007;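 active = inhibition of 50% or more in the single-concentration screen; inactive = inhibition below 50%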;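 note: 0% = DMSO max control and 100% = H-89 dihydrochloride min control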
* = called active by the depositor; . = no result given; [ ] = another dose, or the depositor's remark. This is a sample that favours compounds with a hit; in the whole collection about 3.2% have one here.

SMILES	Rev-RRE block	hDAT+cocaine	EphB4 ephrin blk	FAK blocker	PLK1 PBD inh	PLK1 kinase inh
CCOc1cccc(C2C(C(=O)c3ccc(C)o3)=C(O)C(=O)N2c2nccs2)c1 (stereo unspecified)	73.9*	-1.28	2.3	-6.4	12.3	-4.9
CN1CCc2nc(SCC(=O)Nc3cccc(F)c3)c(C#N)c(-c3cccs3)c2C1	55.8*	2.06	-2.8	5.8	-50.3	-6.5
N#CC(c1nc2ccccc2nc1N1CCCC1)S(=O)(=O)c1ccccc1 (stereo unspecified)	81.9*[fluorescence artefact?]	1.41	8.8	5.3	-16.5	-3.0
Cc1cc(/C=N/NC(=O)CC2(C)OCCO2)c(C)n1-c1cc(Cl)cc(Cl)c1	-7.5	0.647	2.3	2.8	-13.7	-7.8
Cc1cccc(-c2noc(CN(C(=O)C(c3ccccc3)c3ccccc3)C(C)C)n2)c1	1.1	0.45	-6.6	0.5	17.1	2.6
CCCCCCCC(=O)NC(Nc1ccc(S(N)(=O)=O)cc1)C(Cl)(Cl)Cl (stereo unspecified)	10.6	-8.29*	2.3	0.8	8.4	-4.9
CCC(C)Nc1nc(OC(C(F)(F)F)C(F)(F)F)nc(OC(C(F)(F)F)C(F)(F)F)n1 (stereo unspecified)	21.0	3.21*	1.4	-0.9	-15.3	-10.1
CCOC(=O)c1cccc(C(=O)Oc2ccccc2)n1	-0.4	-0.307	2.8	0.5	2.8	-27.5
Cc1cnn(C(=S)NCC2CCCO2)c1 (stereo unspecified)	.	-0.719	.	.	.	.
COC(=O)c1cccnc1NC(=S)NNC(=O)c1ccccc1	12.2	-1.42	3.7	-1.9	9.0	2.3
Cc1ccc(CNc2ccc3c(c2)OCO3)cc1	74.6*	0.0661	0.6	4.3	-50.3	-6.5
Cc1cccc(NC(=O)c2ccc(S(=O)(=O)N(C)C)cc2)n1	0.7	-0.257	18.0*	-1.1	-21.4	-6.6
Cc1cc(S(=O)(=O)Nc2ccccc2C(=O)O)ccc1Cl	1.0	0.0314	-10.1	-2.7	-1.5	-14.1
COc1cc(C(=O)OCC(=O)Nc2c(F)c(F)c(F)c(F)c2F)cc(OC)c1OC	4.1	3.75*	-6.8	-0.7	1.8	-9.4
O=C(c1ccco1)N1CCN(S(=O)(=O)c2ccc3[nH]c(=O)oc3c2)CC1	1.1	-0.648	4.3	-5.9	-14.7	-8.1
COc1cccc(-c2csc3nc[nH]c(=O)c23)c1	7.8	1.33	-5.2	2.4	-8.4	60.9*
C/C(=N\OC(=O)c1ccccc1F)c1nccs1	2.8	-0.534	-3.7	-7.3	10.6	-5.3
Cc1ccc(Cl)cc1Nc1nc(-c2sc(NC(=O)c3cccc(Cl)c3)nc2C)cs1	3.0	0.0743	4.5	-1.8	-19.9	-14.8
Brc1ccc(C2=CC(c3cccs3)n3ncnc3N2)cc1 (stereo unspecified)	134.8*[fluorescence artefact?]	0.447	5.9	11.2	-122.8	19.3
CNC(=O)CSc1nc2nc(C)cc(C)n2n1	9.6	-1.49	4.0	-1.6	-2.8	-8.5
CC(=O)OC1COC(OC2C(O)C(C)OC(OC3C(OC4CCC5(C)C(CCC6(C)C5CC=C5C7CC(C)(C)CCC7(C(=O)O)CCC56C)C4(C)CO)OCC(O)C3O)C2O)C(O)C1OC(C)=O (stereo unspecified)	.	-10.1*	.	.	.	.
COC(=O)c1ccc(NC(=O)CN(c2ccc(C)cc2)S(=O)(=O)c2c(C)nn(C)c2C)cc1	12.4	0.00537	4.8	-0.5	-20.2	-17.6
CCOc1cc(N(CC)CC)ccc1/C=C(/C#N)c1nc2ccccc2[nH]1	132.4*[fluorescence artefact?]	.	-6.2	-3.0	-201.5	-50.2
Cc1ccc(C)c(C(=O)n2cnnc2N)c1	7.5	-0.418	1.3	3.2	7.5	54.5*
CCOC(=O)N1CCN(c2ncnc3c2[nH]c2ccc(F)cc23)CC1	4.9	0.171	-2.9	-0.7	14.9	-0.4
COCOc1ccc(-c2oc3c(C/C=C(\C)CCC=C(C)C)ccc(O)c3c(=O)c2OCOC)c(OCOC)c1	.	0.119	.	.	.	.
CC(C)CNC(=S)NC1CC2CCCC(C1)N2Cc1cccs1 (stereo unspecified)	-4.1	-0.00786	-13.8	-4.3	-7.4	-8.0
Cn1c(=O)oc2cc(S(=O)(=O)N3CCN(C(=O)c4ccco4)CC3)ccc21	41.3*	-0.144	-2.1	-4.2	-9.1	-3.6
